From ChEMBL document CHEMBL1781902, “Anticancer properties of an important drug lead podophyllotoxin can be efficiently mimicked by diverse heterocyclic scaffolds accessible via one-step synthesis” (2011)
Active and inactive are the calls of the source. The calls are words filed in the database; no cut-off is given here.

Legend:
MCF7 = test: Antiproliferative activity against human MCF7 cells after 48 hrs by MTT assay; format: functional; settings: MCF7, 48 h
Outline: (§1)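 Cells were seeded at 2 × 10^4 cells/mL, allowed to adhere 24 h, then exposed 48 h to a concentration series, with DMSO as control. MTT was added for 2 h at 37 °C, formazan dissolved in DMSO and OD read at 490 nm. GI50 is the concentration giving 50% viability loss versus DMSO; 8 replicates, at least two independent experiments, ± SD.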

HeLa [1] = test: Antiproliferative activity against human HeLa cells after 48 hrs by MTT assay; format: functional; outline: as §1
Bos taurus [2] = species: Bos taurus; test: Inhibition of purified bovine tubulin polymerization assessed as microtubule destabilization at 3 uM after 20 mins by fluorescence spectrophotometric analysis relative to control
Outline: (§2)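 Purified bovine tubulin was incubated at 37 °C in buffer with 10% glycerol and 1 mM GTP, each agent in a separate run, against a 0.05% DMSO control. Polymerization was followed by fluorescence spectrophotometry for 20 min, reading every 15 s.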

HeLa [3] = test: Antimitotic activity in human HeLa cells assessed as visible deffect in microtubule organization at 5 nM after 3 hrs by inverted microscopic analysis; format: functional, cell-based
Outline: (§3)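 HeLa cells in DMEM with 10% fetal calf serum, pyruvate, bicarbonate and PSF were treated 3 h with compound solubilized in DMSO and prediluted in medium, or with 0.1% DMSO carrier. Cells were fixed in methanol at −20°C and blocked 1 h in PBS-5% BSA. They were stained overnight at 4°C for tubulin, Hec1 and Hoechst 33342, then imaged by epifluorescence with structured illumination.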

Bos taurus [4] = species: Bos taurus; test: Inhibition of purified bovine tubulin polymerization assessed as microtubule destabilization at 25 uM after 20 mins by fluorescence spectrophotometric analysis; outline: as §2
Jurkat [5] = test: Induction of apoptosis in human Jurkat cells assessed as cleavage of caspase 3 substrate DEVD-p-nitroanaline 2 hrs by spectrophotometric analysis; format: functional, cell-based
Outline: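 Jurkat cells (RPMI-1640, 10% FBS) were treated at 0.1, 0.5 and 1 μM alongside DMSO control. Lysates from 1 × 10^6 cells were normalized by BCA protein assay, then incubated with DEVD-pNA substrate for 2 h at 37 °C. Read at 405 nm and expressed relative to DMSO set as one. Quadruplicates, repeated at least twice.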

HeLa [6] = test: Antimitotic activity in human HeLa cells assessed as nucleated microtubule at 10 uM after 3 hrs by inverted microscopic analysis; format: functional, cell-based
Outline: (§4)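 HeLa cells in DMEM with 10% fetal calf serum, pyruvate, bicarbonate and PSF were exposed for 3 h to compound diluted from DMSO stock into medium, carrier 0.1% DMSO. Cells were fixed in methanol at −20 °C, blocked 1 h in PBS with 5% BSA, then stained overnight at 4 °C with anti-tubulin, anti-Hec1 and Hoechst 33342. Imaged by epifluorescence microscopy with structured illumination.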

HeLa [7] = test: Antimitotic activity in human HeLa cells assessed as disruption of mitotic microtubule organization at 5 nM after 3 hrs by inverted microscopic analysis; format: functional, cell-based; outline: as §4
HeLa [8] = test: Antimitotic activity in human HeLa cells assessed as disruption of interphase microtubule organization at 5 nM after 3 hrs by inverted microscopic analysis; format: functional, cell-based; outline: as §4
Jurkat [9] = test: Induction of apoptosis in human Jurkat cells at 5 to 8 nM after 48 hrs by annexinV-propidium iodide staining based FITC analysis; format: functional, cell-based
Outline: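 Jurkat cells plated at 2 × 10^5 cells/mL were exposed for 48 h across a concentration range. They were pelleted, resuspended in HHB containing CaCl2, propidium iodide and Annexin-V-FITC, and labelled 20 min at 37 °C. Annexin-V-positive cells were scored by flow cytometry as % apoptotic. Triplicates, repeated at least twice, ± SD.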

HeLa [10] = test: Antimitotic activity in human HeLa cells assessed as disruption of interphase microtubule organization at 10 uM after 3 hrs by inverted microscopic analysis; format: functional, cell-based; outline: as §3
HeLa [11] = test: Antimitotic activity in human HeLa cells assessed as visible deffect in mitotic spindle formation at 10 uM after 3 hrs by inverted microscopic analysis; format: functional, cell-based; outline: as §3

Row | Structure (SMILES) | GI50 (MCF7) [nM] | GI50 (HeLa [1]) [nM] | also measured
1 | O=C1OCC2=C1[C@H](c1cc(Br)cc(Br)c1)c1ccc3ccccc3c1N2 | 9 | 9 | –
2 | O=C1OCC2=C1[C@@H](c1cc(Br)cc(Br)c1)c1ccc3ccccc3c1N2 | 14000 | 19000 | –
3 | CC(=O)O[C@H]1C(=O)[C@@]2(C)[C@H]([C@H](OC(=O)c3ccccc3)[C@]3(O)C[C@H](OC(=O)[C@H](O)[C@@H](NC(=O)c4ccccc4)c4ccccc4)C(C)=C1C3(C)C)[C@]1(OC(C)=O)CO[C@@H]1C[C@@H]2O | – | – | inhibition (Bos taurus [2]): inactive
4 | COc1cc2c(c(OC)c1OC)-c1ccc(OC)c(=O)cc1[C@@H](NC(C)=O)CC2 | – | – | Activity (HeLa [3]): inactive
5 | O=C1OCC2=C1C(c1cc(Br)cc(Br)c1)c1cn[nH]c1N2 (racemic) | 25 | 25 | inhibition (Bos taurus [4]): Active; Activity (Jurkat [5]): Active
6 | COc1cc(C2C3=C(COC3=O)Nc3[nH]ncc32)cc(OC)c1OC (racemic) | 250 | 3000 | –
7 | COc1cc(C2C3=C(COC3=O)Nc3[nH]ncc32)cc(Br)c1OC (racemic) | 250 | 750 | –
8 | O=C1OCC2=C1C(c1cccc(Br)c1)c1cn[nH]c1N2 (racemic) | 100 | 75 | –
9 | Cc1n[nH]c2c1C(c1cncc(Br)c1)C1=C(COC1=O)N2 (racemic) | 800 | 3000 | –
10 | O=C1OCC2=C1C(c1cncc(Br)c1)c1cn[nH]c1N2 (racemic) | 15 | 75 | –
11 | Cc1n[nH]c2c1C(c1cc(Br)cc(Br)c1)C1=C(COC1=O)N2 (racemic) | 75 | 75 | –
12 | COc1cc(Br)cc(C2C3=C(COC3=O)Nc3[nH]nc(C)c32)c1O (racemic) | 100 | 35 | –
13 | COc1cc(Br)cc(C2C3=C(COC3=O)Nc3[nH]ncc32)c1O (racemic) | 30 | 25 | –
14 | Cc1n[nH]c2c1C(c1cc(Br)ccc1O)C1=C(COC1=O)N2 (racemic) | 250 | 300 | –
15 | O=C1OCC2=C1C(c1cc(Br)ccc1O)c1cn[nH]c1N2 (racemic) | 25 | 50 | –
16 | COc1cccc(C2C3=C(COC3=O)Nc3[nH]ncc32)c1O (racemic) | 500 | 2000 | –
17 | O=C1OCC2=C1C(c1cc(Br)cc(Br)c1O)c1cn[nH]c1N2 (racemic) | 10 | 20 | Activity (HeLa [6]): Active; Activity (HeLa [7]): Active; inhibition (Bos taurus [4]): Active; Activity (Jurkat [5]): Active; Activity (HeLa [8]): Active; Activity (Jurkat [9]): Active
18 | O=C1OCC2=C1C(c1cc(Br)cs1)c1cn[nH]c1N2 (racemic) | 740 | 1150 | –
19 | COc1cc(C2C3=C(COC3=O)Nc3c2ccc2ccccc32)cc(OC)c1OC (racemic) | 3 | 3 | –
20 | O=C1OCC2=C1C(c1cc(Br)cc(Br)c1)c1ccc3ccccc3c1N2 (racemic) | 14 | 16 | –
21 | COc1cc(C2C3=C(COC3=O)Nc3c2ccc2ccccc32)cc(Br)c1OC (racemic) | 3 | 3 | –
22 | O=C1OCC2=C1C(c1cc(Br)cc(Br)c1O)c1ccc3ccccc3c1N2 (racemic) | 21 | 18 | –
23 | COc1cc(Br)cc(C2C3=C(COC3=O)Nc3c2ccc2ccccc32)c1O (racemic) | 3 | 3 | –
24 | O=C1OCC2=C1C(c1cc(Br)ccc1O)c1ccc3ccccc3c1N2 (racemic) | 3 | 3 | –
25 | O=C1OCC2=C1C(c1cncc(Br)c1)c1ccc3ccccc3c1N2 (racemic) | 13 | 7 | –
26 | O=C1OCC2=C1C(c1cc(Br)cs1)c1ccc3ccccc3c1N2 (racemic) | 3 | 3 | –

Row | Structure (SMILES) | GI50 (MCF7) [nM] | GI50 (HeLa [1]) [nM] | also measured
27 | COc1cc(C2C3=C(COC3=O)Nc3c2ccc2ccc(O)cc32)cc(OC)c1OC (racemic) | 3 | 2 | –
28 | O=C1OCC2=C1C(c1cc(Br)cc(Br)c1)c1ccc3ccc(O)cc3c1N2 (racemic) | 3 | 6 | –
29 | COc1cc(C2C3=C(COC3=O)Nc3c2ccc2ccc(O)cc32)cc(Br)c1OC (racemic) | 3 | 2 | –
30 | O=C1OCC2=C1C(c1cc(Br)cc(Br)c1O)c1ccc3ccc(O)cc3c1N2 (racemic) | 3 | 7 | –
31 | COc1cc(Br)cc(C2C3=C(COC3=O)Nc3c2ccc2ccc(O)cc32)c1O (racemic) | 3 | 6 | –
32 | O=C1OCC2=C1C(c1cc(Br)ccc1O)c1ccc3ccc(O)cc3c1N2 (racemic) | 3 | 3 | –
33 | O=C1OCC2=C1C(c1cncc(Br)c1)c1ccc3ccc(O)cc3c1N2 (racemic) | 3 | 3 | –
34 | O=C1OCC2=C1C(c1cc(Br)cs1)c1ccc3ccc(O)cc3c1N2 (racemic) | 3 | 3 | –
35 | COc1cc(C2C3=C(COC3=O)Nc3c2ccc2c(O)cccc32)cc(OC)c1OC (racemic) | 3 | 3 | –
36 | O=C1OCC2=C1C(c1cc(Br)cc(Br)c1)c1ccc3c(O)cccc3c1N2 (racemic) | 23 | 21 | –
37 | Nc1cc2c(c3ccccc13)NC1=C(C(=O)OC1)C2c1cc(Br)cc(Br)c1 (racemic) | 16 | 21 | –
38 | COc1cc(C2C3=C(COC3=O)Nc3ccc4ccccc4c32)cc(OC)c1OC (racemic) | 121 | 540 | –
39 | O=C1OCC2=C1C(c1cc(Br)cc(Br)c1)c1c(ccc3ccccc13)N2 (racemic) | 201 | 420 | –
40 | COc1cc(C2C3=C(COC3=O)Nc3cc4c(cc32)CCCC4)cc(OC)c1OC (racemic) | 19 | 18 | –
41 | O=C1OCC2=C1C(c1cc(Br)cc(Br)c1)c1cc3c(cc1N2)CCCC3 (racemic) | 70 | 100 | –
42 | COc1cc(C2C3=C(COC3=O)Nc3c2ccc2[nH]ccc32)cc(OC)c1OC (racemic) | 22 | 19 | –
43 | O=C1OCC2=C1C(c1cc(Br)cc(Br)c1)c1ccc3[nH]ccc3c1N2 (racemic) | 21 | 114 | –
44 | COc1cc(C2C3=C(COC3=O)Nc3[nH][nH]c(=O)c32)cc(OC)c1OC (racemic) | > 10000 | > 10000 | –
45 | O=C1OCC2=C1C(c1cc(Br)cc(Br)c1)c1c([nH][nH]c1=O)N2 (racemic) | > 10000 | > 10000 | –
46 | COc1cc(C2C3=C(COC3=O)Nc3nc(SC)nc(N)c32)cc(OC)c1OC (racemic) | 170 | 125 | –
47 | CSc1nc(N)c2c(n1)NC1=C(C(=O)OC1)C2c1cc(Br)cc(Br)c1 (racemic) | 1020 | 561 | –
48 | COc1cc(C2C3=C(COC3=O)Nc3[nH]nc(C)c32)cc(OC)c1OC (racemic) | 5000 | 5000 | –
49 | COc1cc(C2C3=C(COC3=O)Nc3[nH]nc(C)c32)cc(Br)c1OC (racemic) | 1000 | 750 | –
50 | Cc1n[nH]c2c1C(c1cccc(Br)c1)C1=C(COC1=O)N2 (racemic) | 4000 | 3000 | –
51 | COc1cc([C@@H]2c3cc4c(cc3[C@H](O)[C@H]3COC(=O)[C@H]23)OCO4)cc(OC)c1OC [PODOFILOX] | 10 | 20 | Activity (HeLa [10]): inactive; inhibition (Bos taurus [4]): Active; Activity (Jurkat [5]): Active; Activity (HeLa [11]): Active
